Results published in ChEMBL document CHEMBL4350961, “Discovery of Pyrrolo[3,2- d]pyrimidin-4-one Derivatives as a New Class of Potent and Cell-Active Inhibitors of P300/CBP-Associated Factor Bromodomain” (J Med Chem, 2019).
Activity calls are given as the source filed them.

Assays:
[1] = biological target: Serine/threonine-protein kinase B-raf (Homo sapiens) (UniProt P15056); assay: Inhibition of recombinant human BRAF (416 to end residues) at 10 uM using myelin basic protein as substrate measured after 40 mins in presence of [gamma33P]ATP by scintillation counting method
[2] = biological target: Calcium/calmodulin-dependent protein kinase type 1 (Homo sapiens) (UniProt Q14012); assay: Inhibition of recombinant human CaMK1 (2 to end residues) at 10 uM using calmodulin as substrate measured after 40 mins in presence of [gamma33P]ATP by scintillation counting method
[3] = biological target: CDC7/Cyclin B1 (Homo sapiens) (UniProt P14635+O00311); assay: Inhibition of recombinant full-length human CDC7/cyclinB1 at 10 uM using Histone H1 as substrate measured after 120 mins in presence of [gamma33P]ATP by scintillation counting method; assay type: protein-complex assay
Chain of CDC7/Cyclin B1 (Homo sapiens) (O00311 whole entry, looked up, the tested form may be a part, canonical isoform): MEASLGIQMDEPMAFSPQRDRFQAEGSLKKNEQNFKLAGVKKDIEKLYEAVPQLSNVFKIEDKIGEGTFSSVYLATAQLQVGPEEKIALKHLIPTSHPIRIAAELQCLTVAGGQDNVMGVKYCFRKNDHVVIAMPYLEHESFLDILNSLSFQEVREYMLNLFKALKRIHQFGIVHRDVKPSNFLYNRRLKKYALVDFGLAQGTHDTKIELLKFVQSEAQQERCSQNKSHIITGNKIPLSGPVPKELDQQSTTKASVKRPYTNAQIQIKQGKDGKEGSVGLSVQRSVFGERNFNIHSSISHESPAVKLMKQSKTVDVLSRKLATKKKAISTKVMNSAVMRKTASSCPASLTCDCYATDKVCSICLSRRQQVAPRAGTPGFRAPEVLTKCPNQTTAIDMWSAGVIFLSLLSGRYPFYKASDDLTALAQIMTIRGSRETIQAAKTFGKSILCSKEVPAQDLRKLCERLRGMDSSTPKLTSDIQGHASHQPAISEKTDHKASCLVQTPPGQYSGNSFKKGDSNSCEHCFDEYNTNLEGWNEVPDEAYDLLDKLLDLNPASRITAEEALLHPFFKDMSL
Chain of CDC7/Cyclin B1 (Homo sapiens) (P14635 whole entry, looked up, the tested form may be a part, canonical isoform): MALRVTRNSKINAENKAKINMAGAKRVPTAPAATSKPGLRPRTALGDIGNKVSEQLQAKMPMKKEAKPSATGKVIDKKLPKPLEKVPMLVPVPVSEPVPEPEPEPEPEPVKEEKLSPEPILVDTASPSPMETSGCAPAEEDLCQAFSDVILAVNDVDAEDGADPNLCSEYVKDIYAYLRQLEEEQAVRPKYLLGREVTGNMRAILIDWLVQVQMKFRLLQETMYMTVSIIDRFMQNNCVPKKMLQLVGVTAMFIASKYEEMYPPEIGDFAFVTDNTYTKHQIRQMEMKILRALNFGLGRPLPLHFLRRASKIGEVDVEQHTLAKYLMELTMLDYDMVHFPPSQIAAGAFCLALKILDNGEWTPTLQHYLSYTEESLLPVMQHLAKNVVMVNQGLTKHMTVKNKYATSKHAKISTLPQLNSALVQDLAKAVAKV

[4] = biological target: Casein kinase I isoform gamma-1 (Homo sapiens) (UniProt Q9HCP0); assay: Inhibition of recombinant human CK1gamma1 (25 to 355 residues) at 10 uM using KRRRALS(p)VASLPGL as substrate measured after 40 mins in presence of [gamma33P]ATP by scintillation counting method
[5] = test system: Serine/threonine-protein kinase Chk2 (Homo sapiens), O96017 [I157T]; assay: Inhibition of recombinant human CHK2 I157T mutant (5 to end residues) at 10 uM using KKKVSRSGLYRSPSMPENLNRPR as substrate measured after 40 mins in presence of [gamma33P]ATP by scintillation counting method
[6] = biological target: Dual specificity protein kinase CLK4 (Homo sapiens) (UniProt Q9HAZ1); assay: Inhibition of recombinant human CLK4 (128 to end residues) at 10 uM using YRRAAVPPSPSLSRHSSPHQS(p)EDEEE as substrate measured after 40 mins in presence of [gamma33P]ATP by scintillation counting method
Chain of Dual specificity protein kinase CLK4 (Homo sapiens) (Q9HAZ1 whole entry, looked up): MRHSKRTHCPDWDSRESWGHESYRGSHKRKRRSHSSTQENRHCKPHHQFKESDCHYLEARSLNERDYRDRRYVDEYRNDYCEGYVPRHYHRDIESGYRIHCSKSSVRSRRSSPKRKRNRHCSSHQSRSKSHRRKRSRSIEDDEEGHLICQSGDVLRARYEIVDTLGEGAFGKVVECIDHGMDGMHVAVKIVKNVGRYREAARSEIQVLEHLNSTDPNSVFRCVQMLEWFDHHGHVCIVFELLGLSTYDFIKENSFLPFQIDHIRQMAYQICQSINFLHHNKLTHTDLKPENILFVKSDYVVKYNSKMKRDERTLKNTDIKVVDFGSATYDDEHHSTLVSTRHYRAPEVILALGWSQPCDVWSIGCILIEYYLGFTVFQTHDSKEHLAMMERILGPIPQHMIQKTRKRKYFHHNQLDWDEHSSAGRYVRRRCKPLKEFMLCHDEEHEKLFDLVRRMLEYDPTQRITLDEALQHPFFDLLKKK

[7] = test system: RAF proto-oncogene serine/threonine-protein kinase (Homo sapiens), P04049 [Y340D,Y341D]; assay: Inhibition of recombinant human c-RAF Y340D/Y341D mutant (360 to end residues) at 10 uM using inactive MEK1 as substrate measured after 40 mins in presence of [gamma33P]ATP by scintillation counting method
Homo sapiens [8] = species on record: Homo sapiens; assay: Inhibition of recombinant human DDR1 V833L mutant (492 to end residues) at 10 uM using KKKSPGEYVNIEFG as substrate measured after 40 mins in presence of [gamma33P]ATP by scintillation counting method
[9] = biological target: Fibroblast growth factor receptor 1 (Homo sapiens) (UniProt P11362); assay: Inhibition of recombinant human FGFR1 (456 to 765 residues) at 10 uM using KKKSPGEYVNIEFG as substrate measured after 40 mins in presence of [gamma33P]ATP by scintillation counting method
[10] = biological target: Insulin-like growth factor 1 receptor (Homo sapiens) (UniProt P08069); assay: Inhibition of recombinant human activated IGF1R (959 to end residues) at 10 uM using KKKSPGEYVNIEFG as substrate measured after 40 mins in presence of [gamma33P]ATP by scintillation counting method
Homo sapiens [11] = species on record: Homo sapiens; assay: Inhibition of recombinant full-length human JNK2alpha2 S51N mutant at 10 uM using ATF2 as substrate measured after 40 mins in presence of [gamma33P]ATP by scintillation counting method
[12] = biological target: Serine/threonine-protein kinase MAK (Homo sapiens) (UniProt P20794); assay: Inhibition of recombinant full-length human MAK at 10 uM using RRRFRPASPLRGPPK as substrate measured after 120 mins in presence of [gamma33P]ATP by scintillation counting method
Chain of Serine/threonine-protein kinase MAK (Homo sapiens) (P20794 whole entry, the tested form may be a part): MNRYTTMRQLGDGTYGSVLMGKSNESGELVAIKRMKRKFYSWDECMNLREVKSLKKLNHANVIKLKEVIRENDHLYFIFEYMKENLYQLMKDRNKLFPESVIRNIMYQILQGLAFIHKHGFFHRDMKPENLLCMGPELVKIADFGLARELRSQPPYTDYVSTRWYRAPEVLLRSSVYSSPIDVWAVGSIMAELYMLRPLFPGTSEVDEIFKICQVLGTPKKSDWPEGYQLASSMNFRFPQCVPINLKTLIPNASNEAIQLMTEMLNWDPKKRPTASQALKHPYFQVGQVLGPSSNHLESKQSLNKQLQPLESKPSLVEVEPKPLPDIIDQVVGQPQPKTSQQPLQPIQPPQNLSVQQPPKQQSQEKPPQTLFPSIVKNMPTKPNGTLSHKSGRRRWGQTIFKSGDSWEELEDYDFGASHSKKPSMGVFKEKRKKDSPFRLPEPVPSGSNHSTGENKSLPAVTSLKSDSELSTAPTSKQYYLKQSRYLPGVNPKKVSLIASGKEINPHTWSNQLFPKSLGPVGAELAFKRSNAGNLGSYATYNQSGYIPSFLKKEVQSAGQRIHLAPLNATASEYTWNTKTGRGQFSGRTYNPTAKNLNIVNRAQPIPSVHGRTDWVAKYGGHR

[13] = biological target: Myosin-IIIb (Homo sapiens) (UniProt Q8WXR4); assay: Inhibition of recombinant full-length human MYO3B (1 to 326 residues) at 10 uM using RLGRDKYKTLRQIRQ as substrate measured after 40 mins in presence of [gamma33P]ATP by scintillation counting method
Chain of Myosin-IIIb (Homo sapiens) (Q8WXR4 whole entry, the tested form may be a part): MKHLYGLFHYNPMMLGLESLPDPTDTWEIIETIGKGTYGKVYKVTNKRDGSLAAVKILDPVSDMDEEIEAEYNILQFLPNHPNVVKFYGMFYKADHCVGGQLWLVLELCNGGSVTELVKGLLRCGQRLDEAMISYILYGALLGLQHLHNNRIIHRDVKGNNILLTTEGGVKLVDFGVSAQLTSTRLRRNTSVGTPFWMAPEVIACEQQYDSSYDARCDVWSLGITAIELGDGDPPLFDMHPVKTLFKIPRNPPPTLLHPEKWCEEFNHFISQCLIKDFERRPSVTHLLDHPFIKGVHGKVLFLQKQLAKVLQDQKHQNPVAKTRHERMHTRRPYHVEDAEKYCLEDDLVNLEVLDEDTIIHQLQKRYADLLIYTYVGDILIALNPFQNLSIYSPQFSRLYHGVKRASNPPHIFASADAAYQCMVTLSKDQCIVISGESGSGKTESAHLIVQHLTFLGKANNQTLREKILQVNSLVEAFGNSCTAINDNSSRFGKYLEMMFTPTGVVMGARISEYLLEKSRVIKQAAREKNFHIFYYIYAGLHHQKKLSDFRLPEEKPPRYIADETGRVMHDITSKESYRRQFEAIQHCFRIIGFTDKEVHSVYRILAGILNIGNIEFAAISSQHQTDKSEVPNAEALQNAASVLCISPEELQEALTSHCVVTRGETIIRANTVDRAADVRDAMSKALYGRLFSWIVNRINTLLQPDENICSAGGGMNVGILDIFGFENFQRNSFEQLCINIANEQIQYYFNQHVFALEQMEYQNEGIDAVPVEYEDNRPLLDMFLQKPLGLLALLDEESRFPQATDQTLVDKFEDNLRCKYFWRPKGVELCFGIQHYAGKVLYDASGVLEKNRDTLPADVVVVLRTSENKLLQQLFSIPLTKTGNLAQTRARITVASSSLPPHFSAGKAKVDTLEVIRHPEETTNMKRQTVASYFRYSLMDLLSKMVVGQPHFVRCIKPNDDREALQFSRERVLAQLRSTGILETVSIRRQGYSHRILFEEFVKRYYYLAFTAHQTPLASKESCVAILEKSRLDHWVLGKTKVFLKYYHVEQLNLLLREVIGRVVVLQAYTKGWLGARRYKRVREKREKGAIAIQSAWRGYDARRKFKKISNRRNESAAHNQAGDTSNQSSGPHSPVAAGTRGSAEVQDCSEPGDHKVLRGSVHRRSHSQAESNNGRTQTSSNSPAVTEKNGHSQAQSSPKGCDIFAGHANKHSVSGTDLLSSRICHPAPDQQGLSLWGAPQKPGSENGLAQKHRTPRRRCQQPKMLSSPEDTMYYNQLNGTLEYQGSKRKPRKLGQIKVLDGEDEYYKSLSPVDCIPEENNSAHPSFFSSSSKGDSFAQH

[14] = biological target: Serine/threonine-protein kinase NLK (Homo sapiens) (UniProt Q9UBE8); assay: Inhibition of recombinant human NLK (121 to end residues) at 10 uM using myelin basic protein as substrate measured after 40 mins in presence of [gamma33P]ATP by scintillation counting method
[15] = biological target: Protein kinase C beta type (Homo sapiens) (UniProt P05771); assay: Inhibition of recombinant human PKCbeta1 (2 to end residues) at 10 uM using histone H1 as substrate measured after 40 mins in presence of [gamma33P]ATP by scintillation counting method
[16] = biological target: Interferon-induced, double-stranded RNA-activated protein kinase (Homo sapiens) (UniProt P19525); assay: Inhibition of recombinant human PKR (252 to end residues) at 10 uM using RSRSRSRSRSRSRSR as substrate measured after 40 mins in presence of [gamma33P]ATP by scintillation counting method
[17] = biological target: cAMP-dependent protein kinase catalytic subunit PRKX (Homo sapiens) (UniProt P51817); assay: Inhibition of recombinant full-length human PrKX at 10 uM using RRRLSFAEPG as substrate measured after 40 mins in presence of [gamma33P]ATP by scintillation counting method
[18] = biological target: Protein-tyrosine kinase 2-beta (Homo sapiens) (UniProt Q14289); assay: Inhibition of recombinant full-length human Pyk2 at 10 uM using poly(Glu, Tyr) 4:1 as substrate measured after 40 mins in presence of [gamma33P]ATP by scintillation counting method
[19] = test system: SNF-related serine/threonine-protein kinase (Homo sapiens), Q9NRH2 [UNDEFINED MUTATION]; assay: Inhibition of human SNRK E97G/P116A mutant (65 to 409 residues) using KKLRRTLSFAEPG as substrate measured after 40 mins in presence of [gamma33P]ATP by scintillation counting method
Method in brief: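 Kinase panel of 422 kinases screened by Eurofins KinaseProfiler at a single test-compound concentration of 10 µM.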

[20] = biological target: Serine/threonine-protein kinase 32B (Homo sapiens) (UniProt Q9NY57); assay: Inhibition of recombinant full-length human STK32B at 10 uM using casein as substrate measured after 120 mins in presence of [gamma33P]ATP by scintillation counting method
Chain of Serine/threonine-protein kinase 32B (Homo sapiens) (Q9NY57 whole entry): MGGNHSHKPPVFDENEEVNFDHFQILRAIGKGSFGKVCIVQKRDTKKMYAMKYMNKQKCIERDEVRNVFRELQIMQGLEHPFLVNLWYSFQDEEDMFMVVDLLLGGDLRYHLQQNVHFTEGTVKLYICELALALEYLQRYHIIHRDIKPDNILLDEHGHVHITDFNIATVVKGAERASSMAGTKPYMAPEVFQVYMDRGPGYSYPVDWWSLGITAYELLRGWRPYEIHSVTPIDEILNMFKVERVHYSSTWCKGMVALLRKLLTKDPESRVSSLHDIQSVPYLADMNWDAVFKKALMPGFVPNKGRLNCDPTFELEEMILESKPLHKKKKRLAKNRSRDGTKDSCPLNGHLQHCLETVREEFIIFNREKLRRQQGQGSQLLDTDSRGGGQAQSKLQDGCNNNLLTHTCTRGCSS

[21] = biological target: Non-receptor tyrosine-protein kinase TYK2 (Homo sapiens) (UniProt P29597); assay: Inhibition of human TYK2 (875 to end residues) using GGMEDIYFEFMGGKKK as substrate measured after 40 mins in presence of [gamma33P]ATP by scintillation counting method
Chain of Non-receptor tyrosine-protein kinase TYK2 (Homo sapiens) (P29597 whole entry, the tested form may be a part): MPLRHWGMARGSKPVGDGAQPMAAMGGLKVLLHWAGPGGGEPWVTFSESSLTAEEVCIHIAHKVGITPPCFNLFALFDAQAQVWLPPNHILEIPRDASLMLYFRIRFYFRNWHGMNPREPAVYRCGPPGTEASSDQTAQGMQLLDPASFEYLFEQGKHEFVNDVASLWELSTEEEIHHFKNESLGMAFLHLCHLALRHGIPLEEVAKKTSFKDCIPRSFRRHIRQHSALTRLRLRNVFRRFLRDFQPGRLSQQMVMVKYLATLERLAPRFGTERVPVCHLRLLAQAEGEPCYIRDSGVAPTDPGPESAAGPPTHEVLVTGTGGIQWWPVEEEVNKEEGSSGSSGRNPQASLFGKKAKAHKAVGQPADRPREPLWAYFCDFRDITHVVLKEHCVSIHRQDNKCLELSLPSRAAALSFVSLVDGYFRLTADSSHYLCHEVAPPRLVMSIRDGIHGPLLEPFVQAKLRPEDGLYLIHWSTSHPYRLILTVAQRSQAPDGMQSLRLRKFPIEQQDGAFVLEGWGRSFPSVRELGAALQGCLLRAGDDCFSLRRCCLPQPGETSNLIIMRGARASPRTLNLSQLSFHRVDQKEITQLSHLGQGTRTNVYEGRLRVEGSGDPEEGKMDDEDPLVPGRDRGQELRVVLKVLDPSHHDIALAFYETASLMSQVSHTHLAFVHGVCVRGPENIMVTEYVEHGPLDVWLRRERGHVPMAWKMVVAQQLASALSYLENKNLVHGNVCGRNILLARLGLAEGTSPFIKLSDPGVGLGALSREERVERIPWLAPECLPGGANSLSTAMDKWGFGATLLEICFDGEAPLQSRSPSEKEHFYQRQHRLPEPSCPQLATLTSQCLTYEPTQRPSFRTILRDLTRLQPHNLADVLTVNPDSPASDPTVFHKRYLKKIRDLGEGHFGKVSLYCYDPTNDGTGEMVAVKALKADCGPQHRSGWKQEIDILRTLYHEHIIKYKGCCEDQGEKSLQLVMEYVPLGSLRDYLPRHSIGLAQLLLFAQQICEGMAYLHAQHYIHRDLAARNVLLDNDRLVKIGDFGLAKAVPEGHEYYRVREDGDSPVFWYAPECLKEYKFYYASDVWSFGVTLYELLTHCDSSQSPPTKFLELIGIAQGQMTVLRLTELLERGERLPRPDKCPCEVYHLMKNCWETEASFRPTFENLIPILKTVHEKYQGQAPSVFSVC

[22] = biological target: Serine/threonine-protein kinase VRK2 (Homo sapiens) (UniProt Q86Y07); assay: Inhibition of human VRK2 (1 to 336 residues) using casein as substrate measured after 40 mins in presence of [gamma33P]ATP by scintillation counting method
[23] = biological target: PI3K p110 beta/p85 alpha (Homo sapiens) (UniProt P27986+P42338); assay: Inhibition of recombinant full-length human PI3K p110beta/p85alpha at 10 uM using phosphatidylinositol-4, 5-bisphosphate as substrate measured after 40 mins by fluorescence assay; assay type: protein-complex assay

Measured: inhibition

CN1C[C@H](Nc2nc3cc[nH]c3c(=O)n2C)C[C@H](c2ccc3c(c2)OCCO3)C1
inactive: all assays above
